# From ChEMBL document CHEMBL5724801, “EUbOPEN Chemogenomics Library - Multiplex” (2024)
# Where “and” joins values, the source holds several entries; their conditions need not be identical. Identical values can stand only once.
# System: HEK-293T
# Assay: Multiplex assay against HEK293T
# Type: toxicity, cell-based
# Conditions: human
# Method in brief: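 On a CQ1 microscope at 37°C and 5% CO2, live cells were imaged after compound addition. They had been stained at seeding with Hoechst33342, BioTracker Green Microtubule Cytoskeleton Dye, MitoTracker Red and Annexin V Alexa Fluor 680. CellPathfinder machine-learning gating assigned cells to Hoechst high-intensity objects or normal cells, normal cells to healthy, pyknosed or fragmented nuclei, and pyknosed cells to mitotic or apoptotic. Tubulin, mitochondrial-mass and membrane-permeability phenotypes are per cents of healthy-nucleus cells.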
# [1] = 12 h, 1 µM, compound concentration 1 uM
# [2] = 12 h, 10 µM, compound concentration 10 uM
# [3] = 24 h, 1 µM, compound concentration 1 uM
# [4] = 24 h, 10 µM, compound concentration 10 uM
# [5] = 48 h, 1 µM, compound concentration 1 uM
# [6] = 48 h, 10 µM, compound concentration 10 uM
compound,measurement,setting,value
COC(c1ccccc1)(c1ccccc1)[C@H](Oc1nc(C)cc(C)n1)C(=O)O [AMBRISENTAN],Population Apoptotic (%),[1],38%
same,Population Fragmented Nuclei (%),[1],7%
same,Population Healthy Nuclei (%),[1],75% and 81%
same,Population Hoechst High Intensity Objects (%),[1],6% and 11%
same,Population Membrane Permeable-Phenotype (%),[1],0%
same,Population Mitochondria Different-Phenotype (%),[1],53% and 63%
same,Population Mitotic Cells (%),[1],61%
same,Population Normal (%),[1],93% and 88%
same,Population Pyknosed Nuclei (%),[1],16% and 10%
same,Population Tubulin-Different-Phenotype (%),[1],30% and 23%
same,Total Cell Count,[1],249 and 326
same,Population Apoptotic (%),[2],33% and 56%
same,Population Fragmented Nuclei (%),[2],8% and 5%
same,Population Healthy Nuclei (%),[2],76% and 80%
same,Population Hoechst High Intensity Objects (%),[2],6% and 13%
same,Population Membrane Permeable-Phenotype (%),[2],0%
same,Population Mitochondria Different-Phenotype (%),[2],47% and 57%
same,Population Mitotic Cells (%),[2],66% and 43%
same,Population Normal (%),[2],93% and 86%
same,Population Pyknosed Nuclei (%),[2],15% and 14%
same,Population Tubulin-Different-Phenotype (%),[2],23% and 18%
same,Total Cell Count,[2],383 and 262
same,Population Apoptotic (%),[3],37% and 43%
same,Population Fragmented Nuclei (%),[3],9%
same,Population Healthy Nuclei (%),[3],76% and 82%
same,Population Hoechst High Intensity Objects (%),[3],4% and 7%
same,Population Membrane Permeable-Phenotype (%),[3],1% and 0%
same,Population Mitochondria Different-Phenotype (%),[3],30% and 39%
same,Population Mitotic Cells (%),[3],62% and 56%
same,Population Normal (%),[3],95% and 92%
same,Population Pyknosed Nuclei (%),[3],14% and 8%
same,Population Tubulin-Different-Phenotype (%),[3],19% and 16%
same,Total Cell Count,[3],313 and 404
same,Population Apoptotic (%),[4],30% and 44%
same,Population Fragmented Nuclei (%),[4],10% and 8%
same,Population Healthy Nuclei (%),[4],73% and 78%
same,Population Hoechst High Intensity Objects (%),[4],4% and 12%
same,Population Membrane Permeable-Phenotype (%),[4],0%
same,Population Mitochondria Different-Phenotype (%),[4],34% and 41%
same,Population Mitotic Cells (%),[4],69% and 55%
same,Population Normal (%),[4],95% and 87%
same,Population Pyknosed Nuclei (%),[4],15% and 12%
same,Population Tubulin-Different-Phenotype (%),[4],18% and 17%
same,Total Cell Count,[4],441 and 318
same,Population Apoptotic (%),[5],27% and 40%
same,Population Fragmented Nuclei (%),[5],17% and 12%
same,Population Healthy Nuclei (%),[5],72% and 80%
same,Population Hoechst High Intensity Objects (%),[5],2% and 3%
same,Population Membrane Permeable-Phenotype (%),[5],3% and 0%
same,Population Mitochondria Different-Phenotype (%),[5],22% and 23%
same,Population Mitotic Cells (%),[5],72% and 59%
same,Population Normal (%),[5],97% and 96%
same,Population Pyknosed Nuclei (%),[5],10% and 7%
same,Population Tubulin-Different-Phenotype (%),[5],13% and 10%
same,Total Cell Count,[5],600 and 605
same,Population Apoptotic (%),[6],26% and 53%
same,Population Fragmented Nuclei (%),[6],14%
same,Population Healthy Nuclei (%),[6],77% and 79%
same,Population Hoechst High Intensity Objects (%),[6],2% and 7%
same,Population Membrane Permeable-Phenotype (%),[6],1% and 0%
same,Population Mitochondria Different-Phenotype (%),[6],18% and 27%
same,Population Mitotic Cells (%),[6],73% and 46%
same,Population Normal (%),[6],97% and 92%
same,Population Pyknosed Nuclei (%),[6],8% and 5%
same,Population Tubulin-Different-Phenotype (%),[6],13% and 15%
same,Total Cell Count,[6],711 and 480
CC(N)C1CCC(C(=O)Nc2ccncc2)CC1 (stereo unspecified),Population Apoptotic (%),[1],7.48% and 4.2%
same,Population Fragmented Nuclei (%),[1],1.19% and 1.23%
same,Population Healthy Nuclei (%),[1],63.72% and 25.31%
same,Population Hoechst High Intensity Objects (%),[1],0.48% and 0%
same,Population Membrane Permeable-Phenotype (%),[1],0%
same,Population Mitotic Cells (%),[1],92.52% and 95.8%
same,Population Normal (%),[1],99.52% and 100%
same,Population Pyknosed Nuclei (%),[1],35.08% and 73.46%
same,Total Cell Count,[1],421 and 162
same,Population Fragmented Nuclei (%),[2],1.2% and 1.9%
same,Population Healthy Nuclei (%),[2],60.28% and 29.75%
same,Population Hoechst High Intensity Objects (%),[2],0%
same,Population Membrane Permeable-Phenotype (%),[2],0.99% and 4.26%
same,Population Mitochondria Different-Phenotype (%),[2],27.81% and 17.02%
same,Population Mitotic Cells (%),[2],96.37% and 83.33%
same,Population Normal (%),[2],100%
same,Population Pyknosed Nuclei (%),[2],38.52% and 68.35%
same,Population Apoptotic (%),[3],2.15% and 8.97%
same,Population Fragmented Nuclei (%),[3],1.77% and 1.69%
same,Population Healthy Nuclei (%),[3],83.28% and 54.49%
same,Population Hoechst High Intensity Objects (%),[3],0.16% and 1.11%
same,Population Membrane Permeable-Phenotype (%),[3],0.97% and 3.09%
same,Population Mitochondria Different-Phenotype (%),[3],6.76% and 5.15%
same,Population Mitotic Cells (%),[3],97.85% and 91.03%
same,Population Normal (%),[3],99.84% and 98.89%
same,Population Pyknosed Nuclei (%),[3],14.95% and 43.82%
same,Population Tubulin-Different-Phenotype (%),[3],6.56% and 4.12%
same,Population Apoptotic (%),[4],4.95% and 13.95%
same,Population Fragmented Nuclei (%),[4],1.78% and 1.58%
same,Population Healthy Nuclei (%),[4],73.29% and 53.16%
same,Population Hoechst High Intensity Objects (%),[4],0% and 0.52%
same,Population Membrane Permeable-Phenotype (%),[4],0.19% and 2.97%
same,Population Mitochondria Different-Phenotype (%),[4],6.17% and 6.93%
same,Population Mitotic Cells (%),[4],95.05% and 86.05%
same,Population Normal (%),[4],100% and 99.48%
same,Population Pyknosed Nuclei (%),[4],24.93% and 45.26%
same,Population Tubulin-Different-Phenotype (%),[4],3.36% and 1.98%
same,Population Apoptotic (%),[5],7.52% and 3.77%
same,Population Fragmented Nuclei (%),[5],2.72% and 1.86%
same,Population Healthy Nuclei (%),[5],86.94% and 78.44%
same,Population Hoechst High Intensity Objects (%),[5],0% and 0.74%
same,Population Membrane Permeable-Phenotype (%),[5],3.76% and 2.84%
same,Population Mitochondria Different-Phenotype (%),[5],10.11% and 9.95%
same,Population Mitotic Cells (%),[5],92.48% and 96.23%
same,Population Normal (%),[5],100% and 99.26%
same,Population Pyknosed Nuclei (%),[5],10.34% and 19.7%
same,Population Fragmented Nuclei (%),[6],1.32% and 1.83%
same,Population Healthy Nuclei (%),[6],88.05% and 71.1%
same,Population Hoechst High Intensity Objects (%),[6],0% and 0.91%
same,Population Membrane Permeable-Phenotype (%),[6],2.25% and 0.65%
same,Population Mitochondria Different-Phenotype (%),[6],9.07% and 6.45%
same,Population Mitotic Cells (%),[6],96.89% and 81.36%
same,Population Normal (%),[6],100% and 99.09%
same,Population Pyknosed Nuclei (%),[6],10.63% and 27.06%
same,Population Tubulin-Different-Phenotype (%),[6],0.3% and 9.68%
